Assay results published in ChEMBL document CHEMBL4364329, “Prodrug Activation by a Viral Protease: Evaluating Combretastatin Peptide Hybrids To Selectively Target Infected Cells” (ACS Med Chem Lett, 2019).
Non-standard residues stand in square brackets, D forms with d. Residues, ends and D or L forms follow the SMILES beside them. ξ: configuration not given here. *: point of attachment. X1 = COc1ccc(/C=C\c2cc(OC)c(OC)c(OC)c2)cc1N*; 2Abz = Nc1ccccc1C(=O)O; ξNle = CCCCC(N)C(=O)O; Bz = O=C(c1ccccc1)*

Key:
[1] = Cytotoxicity against human HuH7 cells assessed as reduction in cell viability measured after 24 hrs by cell titer blue assay; assay type: cell-based, Huh-7
[2] = Ratio of compound CC50 to CA4 CC50 for human HuH7 cells measured after 72 hrs by cell titer blue assay; assay type: ADME, cell-based, Huh-7
[3] = Cytotoxicity against human HuH7 cells assessed as reduction in cell viability measured after 72 hrs by cell titer blue assay; assay type: cell-based, Huh-7
dengue virus type 2 [4] = test: Antiviral activity against wild type Dengue virus serotype 2 infected in human HuH7 cells assessed as reduction in viral titer at 25 uM measured after 24 hrs by Cell-Titer Glo luminescent assay relative to control; assay type: functional; details: Huh-7, 24 h
How it was run: (§1)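 Cells treated 24 h before titer readout; virus-containing supernatant split into duplicates, plaques counted and averaged, reduction calculated versus untreated blank; single-point experiment.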

Genome polyprotein [5] = target: T1, Genome polyprotein (dengue virus type 2, UniProt P29990); test: Prodrug activation assessed as Dengue virus serotype 2 NS2B-NS3 protease expressed in Escherichia coli BL21 lambda (DE3) cells-mediated compound hydrolysis in TRIS buffer at pH 9 at 500 uM incubated for 2 hrs by HPLC-UV analysis; details: dengue virus type 2, pH 9, 2 h
How it was run: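 DENV protease at 1 μM with substrate at 500 μM in pH 9 buffer, incubated 2 h at 37 °C; fraction hydrolysed determined, triplicate wells.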

Zika virus [6] = test: Antiviral activity against Zika virus infected in human HuH7 cells assessed as reduction in viral titer at 5 uM measured after 24 hrs by Cell-Titer Glo luminescent assay relative to control; assay type: functional; details: Huh-7, 24 h
How it was run: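 Readout began after 24 h. This was a single-point experiment. Virus-containing supernatant was aliquoted in duplicate, plaques were counted and averaged, and reduction was calculated against an untreated blank.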

HeLa [7] = test: Ratio of compound CC50 to CA4 CC50 for human HeLa cells measured after 72 hrs by cell titer blue assay; assay type: ADME, cell-based
[8] = Cytotoxicity against human HeLa cells assessed as reduction in cell viability measured after 72 hrs by cell titer blue assay; assay type: cell-based
Zika virus [9] = test: Antiviral activity against Zika virus infected in human HuH7 cells assessed as reduction in viral titer at 50 uM measured after 24 hrs by Cell-Titer Glo luminescent assay relative to control; assay type: functional; details: Huh-7, 24 h; how it was run: as §1
Trypsin = Trypsin (Homo sapiens, UniProt P07477+P07478+P35030); test: Prodrug activation assessed as trypsin (unknown origin)-mediated compound hydrolysis in TRIS buffer at pH 9 at 100 uM incubated for 2 hrs; assay type: protein assay; details: pH 9, 2 h
Genome polyprotein [10] = target: T1, Genome polyprotein; test: Inhibition of Dengue virus serotype 2 NS2B-NS3 protease expressed in Escherichia coli BL21 lambda (DE3) cells preincubated with enzyme for 15 mins followed by 2-Abz-Nle-Lys-Arg-Arg-Ser-(3-NO2)-Tyr-NH2 FRET substrate addition measured for 15 mins by fluorescence analysis
Genome polyprotein [11] = target: T1, Genome polyprotein; test: Inhibition of Dengue virus NS2B-NS3 protease using FRET Abz-Nle-Lys-Arg-Arg-Ser-3-(NO2)Tyr as substrate
HeLa [12] = test: Cytotoxicity against human HeLa cells assessed as cell doubling time by cell titer blue assay; assay type: cell-based
Huh-7 [13] = test: Cytotoxicity against human HuH7 cells assessed as cell doubling time by cell titer blue assay; assay type: cell-based
Huh-7 [14] = test: Cytotoxicity against human HuH7 cells assessed as induction of mitosis after 24 hrs; assay type: cell-based; details: huh-7, 24 h
dengue virus type 2 [15] = test: Antiviral activity against wild type Dengue virus serotype 2 infected in human HuH7 cells assessed as reduction in viral titer measured after 24 hrs by Cell-Titer Glo luminescent assay; assay type: functional, organism-based; details: Huh-7, 24 h

Compound	CC50 at 24 h [1] [nM]	selectivity ratio at 72 h [2]	CC50 at 72 h [3] [nM]	inhibition at 25 µM (dengue virus type 2 [4]) [%]	Drug metabolism (Genome polyprotein [5])	inhibition at 5 µM (Zika virus [6]) [%]	Ratio (HeLa [7])	CC50 at 72 h [8] [nM]	inhibition at 50 µM (Zika virus [9]) [%]	Drug metabolism (Trypsin)	IC50 (Genome polyprotein [10]) [nM]	IC50 (Genome polyprotein [11]) [nM]	Time (HeLa [12]) [h]	Time (Huh-7 [13]) [h]	Activity (Huh-7 [14])	EC50 (dengue virus type 2 [15]) [nM]
COc1ccc(/C=C\c2cc(OC)c(OC)c(OC)c2)cc1N	> 100000	20 to 2000	3.93	66	Metabolite_Notdetected	84	20 to 2000	1.47	–	–	–	–	–	–	–	–
COc1ccc(/C=C\c2cc(OC)c(OC)c(OC)c2)cc1NC(=O)[C@H](CO)NC(=O)[C@H](CCCNC(=N)N)NC(=O)[C@H](CCCCN)NC(=O)c1ccccc1	77900	20 to 2000	134	61	6.3%	–	20 to 2000	61.8	–	–	–	–	–	–	–	–
COc1ccc(/C=C\c2cc(OC)c(OC)c(OC)c2)cc1NC(=O)CNC(=O)[C@H](CCCNC(=N)N)NC(=O)[C@H](CCCNC(=N)N)NC(=O)c1ccccc1	88600	20 to 2000	26.6	84	39%	–	20 to 2000	7.2	–	–	–	–	–	–	–	–
COc1ccc(/C=C\c2cc(OC)c(OC)c(OC)c2)cc1NC(=O)CNC(=O)[C@H](CCCNC(=N)N)NC(=O)[C@H](CCCCN)NC(=O)c1ccccc1	> 100000	20 to 2000	172	53	32%	–	20 to 2000	78.2	–	–	–	–	–	–	–	–
COc1ccc(/C=C\c2cc(OC)c(OC)c(OC)c2)cc1NC(=O)CN	173000	20 to 2000	26.9	69	Metabolite_Notdetected	–	20 to 2000	37.7	–	–	–	–	–	–	–	–
COc1ccc(/C=C\c2cc(OC)c(OC)c(OC)c2)cc1NC(=O)[C@H](CO)NC(=O)[C@H](CCCNC(=N)N)NC(=O)[C@H](CCCNC(=N)N)NC(=O)c1ccccc1	> 100000	20 to 2000	23.1	51	3.4%	–	20 to 2000	29.2	92	Metabolite_Detected	25000	–	–	–	–	–
COc1ccc(/C=C\c2cc(OC)c(OC)c(OC)c2)cc1NC(=O)CCNC(=O)[C@H](CCCNC(=N)N)NC(=O)[C@H](CCCNC(=N)N)NC(=O)c1ccccc1	190000	20 to 2000	156	57	6.7%	–	20 to 2000	952	–	–	–	–	–	–	–	–
COc1ccc(/C=C\c2cc(OC)c(OC)c(OC)c2)cc1NC(=O)[C@H](C)N	123000	20 to 2000	6.03	64	Metabolite_Notdetected	–	20 to 2000	6.69	–	–	–	–	–	–	–	–
COc1ccc(/C=C\c2cc(OC)c(OC)c(OC)c2)cc1NC(=O)[C@H](C)NC(=O)[C@H](CCCNC(=N)N)NC(=O)[C@H](CCCNC(=N)N)NC(=O)c1ccccc1	111000	20 to 2000	191	57	36%	–	20 to 2000	65.7	–	–	–	–	–	–	–	–
COc1ccc(/C=C\c2cc(OC)c(OC)c(OC)c2)cc1NC(=O)[C@H](C)NC(=O)[C@H](CCCNC(=N)N)NC(=O)[C@H](CCCCN)NC(=O)c1ccccc1	> 100000	20 to 2000	71.6	69	5.2%	–	20 to 2000	24.6	–	–	–	–	–	–	–	–
COc1ccc(/C=C\c2cc(OC)c(OC)c(OC)c2)cc1NC(=O)[C@H](CCCNC(=N)N)NC(=O)[C@@H](N)CCCNC(=N)N	–	–	–	–	–	–	–	–	–	–	–	6300	–	–	–	–
COc1ccc(/C=C\c2cc(OC)c(OC)c(OC)c2)cc1NC(=O)CNC(=O)CNC(=O)[C@H](CCCNC(=N)N)NC(=O)[C@H](CCCNC(=N)N)NC(=O)c1ccccc1 (Bz-RRGG-X1)	59700	20 to 2000	24	55	42%	–	20 to 2000	19.5	–	Metabolite_Detected	–	–	–	–	–	–
CCCCC(NC(=O)c1ccccc1N)C(=O)N[C@@H](CCCCN)C(=O)N[C@@H](CCCNC(=N)N)C(=O)N[C@@H](CCCNC(=N)N)C(=O)N[C@@H](CO)C(=O)N[C@@H](Cc1ccc(O)cc1)C(N)=O (stereo partly drawn) (H-[2Abz][ξNle]KRRSY-NH2)	–	–	–	–	94%	–	–	–	–	–	–	–	–	–	–	–
COc1ccc(/C=C\c2cc(OC)c(OC)c(OC)c2)cc1O [COMBRETASTATIN A4]	38300	–	1.05	–	Metabolite_Notdetected	70	–	0.428	–	–	–	–	24	48	Toxic	870
